Experimental data published in PubChem BioAssay.
Some of the results follow. Active and inactive are the calls of the source.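 Rule for the calls, unless noted: active = mean activation over triplicate wells above the hit cutoff derived from the earlier primary screen (cut at about 11% in these data); inactive = the rest.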

Target: Galanin receptor type 2 (Homo sapiens) (UniProt O43603)
Test: blockers of human galanin receptor 2 – cell-based, confirmation (AID 866; in the data active = inhibition above about 27%;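 note: cells stimulated with galanin at about its EC80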)
Details: GALR2-expressing cells, antagonist mode, at 4 µM, hits give high values

Chain of Galanin receptor type 2 (Homo sapiens) (O43603 whole entry, looked up): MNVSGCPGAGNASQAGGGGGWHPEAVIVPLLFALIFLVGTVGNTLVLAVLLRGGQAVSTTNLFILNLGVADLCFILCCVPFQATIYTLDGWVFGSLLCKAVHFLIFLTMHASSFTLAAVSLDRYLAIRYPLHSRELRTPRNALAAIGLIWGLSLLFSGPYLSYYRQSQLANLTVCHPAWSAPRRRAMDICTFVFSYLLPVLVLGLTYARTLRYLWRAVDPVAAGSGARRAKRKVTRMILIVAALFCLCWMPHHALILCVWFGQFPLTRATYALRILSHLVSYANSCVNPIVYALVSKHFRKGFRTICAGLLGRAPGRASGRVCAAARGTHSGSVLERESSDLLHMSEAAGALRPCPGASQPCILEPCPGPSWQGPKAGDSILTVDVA

SMILES	inhibition
Cc1cc(-c2n[nH]c(=S)n2/N=C/C(Br)=C/c2ccccc2)n[nH]1	44.1% (active)
COc1ccc(/C=C/C(=O)Nc2ccc(C34CC5CC(CC(O)(C5)C3)C4)cc2)cc1OC	43.6% (active)
COCC(C)NC(=O)c1ccc(Cl)c(Cl)c1 (stereo not given)	10.6% (inactive)
Fc1ccc2[nH]c3c(N4CCN(Cc5ccc6c(c5)OCO6)CC4)ncnc3c2c1	50.2% (active)
O=C(CNC(=O)OCc1ccccc1)Oc1cc2oc(=O)cc(-c3ccccc3)c2cc1Cl	33.2% (active)
c1ccc(-c2nnc(SCc3nc4ccccc4[nH]3)o2)cc1	13.7% (inactive)
O=C(/C=C/Sc1ncn[nH]1)c1ccc(Cl)cc1	50.7% (active)
COc1ccc(C)cc1NC(=O)c1[nH]c(C)c(C(C)=O)c1C	22.8% (inactive)
FC(F)(F)c1cnc(Oc2ccccc2-c2nnc(-c3ccc(Cl)cc3)o2)c(Cl)c1	3.44% (inactive)

Tested on: not listed separately
Test: nonspecific BLA reporter inhibition – CHO NFAT-bla cells, FRET readout, counter-screen for GALR2 antagonist project, confirmation (AID 867;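 active = inhibition above the mean inhibition across tested compounds plus 3 SD, cut at about 27% in these data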;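 note: 0% = 500 nM thapsigargin stimulated wells and 100% = unstimulated BSA only wells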)
Details: beta-lactamase FRET, thapsigargin-stimulated, at 4.2 µM, hits give high values

SMILES	inhibition
Cc1cc(-c2n[nH]c(=S)n2/N=C/C(Br)=C/c2ccccc2)n[nH]1	20.9% (inactive)
COc1ccc(/C=C/C(=O)Nc2ccc(C34CC5CC(CC(O)(C5)C3)C4)cc2)cc1OC	21.4% (inactive)
COCC(C)NC(=O)c1ccc(Cl)c(Cl)c1 (stereo not given)	4.96% (inactive)
Fc1ccc2[nH]c3c(N4CCN(Cc5ccc6c(c5)OCO6)CC4)ncnc3c2c1	24.3% (inactive)
O=C(CNC(=O)OCc1ccccc1)Oc1cc2oc(=O)cc(-c3ccccc3)c2cc1Cl	37% (active)
c1ccc(-c2nnc(SCc3nc4ccccc4[nH]3)o2)cc1	5.82% (inactive)
O=C(/C=C/Sc1ncn[nH]1)c1ccc(Cl)cc1	17% (inactive)
COc1ccc(C)cc1NC(=O)c1[nH]c(C)c(C(C)=O)c1C	4.72% (inactive)
FC(F)(F)c1cnc(Oc2ccccc2-c2nnc(-c3ccc(Cl)cc3)o2)c(Cl)c1	8.76% (inactive)

Tested on: DAF-12 nuclear receptor (Heterodera glycines), GAL4-LBD fusion
Test: hgDAF-12 GAL4 fusion reporter activation, retest – cell-based, luminescence, HEK293, GAL4-LBD fusion, confirmation (AID 743050);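 note: 0% = DMSO low control and 100% = 2 mM sodium butyrate high control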
Details: HEK293 GAL4-hgDAF12 luciferase reporter, agonist mode; at 6.8 µM; hits give high values; percent of butyrate response

SMILES	activation
COc1ccc(/C=C2/CCCc3ccccc3C2=O)cc1	18.7% (active)
COc1ccc(Nc2ccc3ccccc3c2)cc1	13% (active)
Cc1ccc(NC(=O)c2sccc2C)cc1[N+](=O)[O-]	11% (active)
O=C(NCCc1c[nH]c2ccccc12)c1cc2ccccc2oc1=O	13.4% (active)
O=C(c1cnn2ccccc12)N1CCc2ccccc21	13.2% (active)
CC(=O)c1ccccc1NC(=O)COC(=O)C1COc2ccccc2O1 (stereo not given)	-0.02% (inactive)
O=C(NCCOc1ccccc1)c1ccccc1	13.3% (active)
O=C(CSC(=S)N1CCCCC1)c1c(F)cccc1F	13.4% (active)
COC(=O)c1sc(NC(=O)c2ccc(OC)cc2OC)nc1C	7.02% (inactive)
Cc1ccc2nc(-c3ccc(SCC(=O)Nc4cc(C)on4)nc3)[nH]c2c1	15.6% (active)
COc1ccc(-c2cn3cccnc3n2)cc1	9.37% (inactive)
O=C(Nc1ccc(Cl)c(Cl)c1)c1ccccc1NC(=O)C1CC=CCC1C(=O)O (stereo not given)	10.2% (inactive)
COC(=O)N/N=C/c1cn(CCCOc2ccc(C)cc2)c2ccccc12	6.55% (inactive)
Cc1ccccc1Nc1nc(-c2cccnc2)cs1	16.4% (active)
Cc1cnc(C(=O)N2CCCC(C(=O)c3ccc(C(F)(F)F)cc3)C2)cn1 (stereo not given)	4.5% (inactive)
O=C(NNC(=O)c1ccc(Cl)cc1Cl)c1cccs1	9.02% (inactive)

SMILES	activation
Clc1ccc2nc(CSc3ccccc3)cn2c1	13.2% (active)
CC(=O)Nc1ccc(-c2nc3ccccc3o2)cc1	17% (active)
COc1ccc(NC(=S)N2N=CCC2c2ccccc2)cc1 (stereo not given)	13.8% (active)
CC(/C=N/NC(=O)c1cc(-c2ccc3ccccc3c2)n[nH]1)=C\c1ccco1	1.68% (inactive)
O=C(NCCOc1ccccc1)c1ccccc1F	12.7% (active)
Cc1ccc(NC(=O)c2ccco2)cc1	11.2% (active)
Cn1c(-c2ccc(C(=O)c3ccccc3)s2)nc2ccccc21	17.6% (active)
Cc1cccc(NC(=O)/C=C/c2ccc3c(c2)OCO3)n1	18.1% (active)
Cc1ccc(C(=O)Nc2ccc(C)c(S(=O)(=O)N(C)C)c2)s1	11.2% (active)
N#CC1(Nc2ccc(-c3ccc(Cl)cc3)cc2)CCCC1	8.29% (inactive)
O=[N+]([O-])c1ccc2c(c1)Nc1nc3ccccc3nc1N2	25.8% (active)
Cc1cccc(NC(=S)NC(=O)c2ccc(Br)o2)c1	11.1% (active)
c1ccc(CN=C2Nc3ccccc3CS2)nc1	12.9% (active)
C/C(=N\NC(=O)OC(C)(C)C)c1ccc[nH]1	13.8% (active)
O=C(Nc1ccc(C2CC2(Cl)Cl)cc1)c1cccc([N+](=O)[O-])c1 (stereo not given)	15.2% (active)

Target: Oxysterols receptor LXR-beta (Homo sapiens) (UniProt P55055)
Sequence (P55055 whole entry, looked up): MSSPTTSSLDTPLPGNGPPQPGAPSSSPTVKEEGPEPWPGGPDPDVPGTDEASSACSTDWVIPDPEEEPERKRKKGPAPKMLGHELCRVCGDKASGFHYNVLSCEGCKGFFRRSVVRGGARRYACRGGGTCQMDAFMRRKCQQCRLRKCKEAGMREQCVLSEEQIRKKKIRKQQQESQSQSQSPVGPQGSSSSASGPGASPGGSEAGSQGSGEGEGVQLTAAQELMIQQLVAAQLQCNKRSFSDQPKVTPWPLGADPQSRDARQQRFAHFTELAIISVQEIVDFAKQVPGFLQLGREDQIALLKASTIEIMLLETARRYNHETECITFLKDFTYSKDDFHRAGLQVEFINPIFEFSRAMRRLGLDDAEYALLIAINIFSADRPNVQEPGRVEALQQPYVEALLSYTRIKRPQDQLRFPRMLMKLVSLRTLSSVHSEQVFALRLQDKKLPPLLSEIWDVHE
Test: nonspecific reporter activation via LXR – cell-based, luminescence, HEK293, H. glycines campaign, counter-screen for hgDAF-12 agonist project, confirmation (AID 743051;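 active = mean activation of the triplicate above a set limit carried over from the primary screen, none filed active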)
Details: HEK293 Gal4-LXR luciferase reporter, 24 h; at 6.8 µM; hits give high values
Procedure, shortened: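 Test system: HEK293 cells with Gal4-LXR and tk-luc reporter | Incubation: 24 h exposure, 37 °C | Signal: One-Glo luminescence after 15 min | Measure: % activation versus DMSO and positive controls | Benchmarks: DMSO low control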

SMILES	activation
COc1ccc(/C=C2/CCCc3ccccc3C2=O)cc1	0.78% (inactive)
COc1ccc(Nc2ccc3ccccc3c2)cc1	0.53% (inactive)
Cc1ccc(NC(=O)c2sccc2C)cc1[N+](=O)[O-]	0.43% (inactive)
O=C(NCCc1c[nH]c2ccccc12)c1cc2ccccc2oc1=O	0.56% (inactive)
O=C(c1cnn2ccccc12)N1CCc2ccccc21	0.43% (inactive)
CC(=O)c1ccccc1NC(=O)COC(=O)C1COc2ccccc2O1 (stereo not given)	0.04% (inactive)
O=C(NCCOc1ccccc1)c1ccccc1	0.69% (inactive)
O=C(CSC(=S)N1CCCCC1)c1c(F)cccc1F	0.64% (inactive)
COC(=O)c1sc(NC(=O)c2ccc(OC)cc2OC)nc1C	1.05% (inactive)
Cc1ccc2nc(-c3ccc(SCC(=O)Nc4cc(C)on4)nc3)[nH]c2c1	0.54% (inactive)
COc1ccc(-c2cn3cccnc3n2)cc1	0.23% (inactive)
O=C(Nc1ccc(Cl)c(Cl)c1)c1ccccc1NC(=O)C1CC=CCC1C(=O)O (stereo not given)	0.27% (inactive)
COC(=O)N/N=C/c1cn(CCCOc2ccc(C)cc2)c2ccccc12	0.17% (inactive)
Cc1ccccc1Nc1nc(-c2cccnc2)cs1	0.7% (inactive)
Cc1cnc(C(=O)N2CCCC(C(=O)c3ccc(C(F)(F)F)cc3)C2)cn1 (stereo not given)	0.17% (inactive)
O=C(NNC(=O)c1ccc(Cl)cc1Cl)c1cccs1	0.37% (inactive)

SMILES	activation
Clc1ccc2nc(CSc3ccccc3)cn2c1	0.71% (inactive)
CC(=O)Nc1ccc(-c2nc3ccccc3o2)cc1	0.95% (inactive)
COc1ccc(NC(=S)N2N=CCC2c2ccccc2)cc1 (stereo not given)	0.76% (inactive)
CC(/C=N/NC(=O)c1cc(-c2ccc3ccccc3c2)n[nH]1)=C\c1ccco1	0.14% (inactive)
O=C(NCCOc1ccccc1)c1ccccc1F	0.64% (inactive)
Cc1ccc(NC(=O)c2ccco2)cc1	0.49% (inactive)
Cn1c(-c2ccc(C(=O)c3ccccc3)s2)nc2ccccc21	0.88% (inactive)
Cc1cccc(NC(=O)/C=C/c2ccc3c(c2)OCO3)n1	0.84% (inactive)
Cc1ccc(C(=O)Nc2ccc(C)c(S(=O)(=O)N(C)C)c2)s1	0.45% (inactive)
N#CC1(Nc2ccc(-c3ccc(Cl)cc3)cc2)CCCC1	0.34% (inactive)
O=[N+]([O-])c1ccc2c(c1)Nc1nc3ccccc3nc1N2	1.35% (inactive)
Cc1cccc(NC(=S)NC(=O)c2ccc(Br)o2)c1	0.48% (inactive)
c1ccc(CN=C2Nc3ccccc3CS2)nc1	0.55% (inactive)
C/C(=N\NC(=O)OC(C)(C)C)c1ccc[nH]1	0.45% (inactive)
O=C(Nc1ccc(C2CC2(Cl)Cl)cc1)c1cccc([N+](=O)[O-])c1 (stereo not given)	0.56% (inactive)
